Where “and” joins values, the source holds several entries; their conditions need not be identical. Equal entries are not always repeated. Calls of active or inactive are those of the source. The rule behind the calls is not given here.
Experiments:
[1] = Analgesic potency was determined by the Eddy hotplate method on mice expressed as lethal dose; assay type: ADME, organism-based; conditions: mouse, in vivo
How it was run: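 Toxicity was tested in mice in the same series, using aqueous solutions of the hydrochloride, hydrobromide or oxalate salt, and LD50 is reported in mg/kg. When material was scarce, deaths out of ten mice given a single 50 mg/kg dose were recorded instead.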

[2] = species on record: Mus musculus; experiment: Analgesic potency was determined by the Eddy hotplate method on mice expressed as effective dose; assay type: functional
How it was run: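 Mouse Eddy hot-plate test. Compounds were given as aqueous solutions of the hydrochloride, hydrobromide or oxalate salt. ED50 is reported in mg/kg and μmol/kg, with a range in parentheses for some entries.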

[3] = species on record: Mus musculus; experiment: Analgesic potency was determined by the Eddy hotplate method on mice expressed as effective dose; IA=Inactive; assay type: functional, organism-based
How it was run: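 Mice, Eddy hot-plate analgesia. Test compounds given as aqueous solutions of their hydrochloride, hydrobromide or oxalate salts. ED50 reported in mg/kg and μmol/kg, some with a range in parentheses. Where full activity could not be reached without toxicity, an approximate value is cited. Lethality was scored as LD50 in mg/kg or as deaths per ten mice at 50 mg/kg.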

[4] = species on record: Mus musculus; experiment: Analgesic potency was determined by the Eddy hotplate method on mice; assay type: functional

Row | Structure (SMILES) | LD50 [1] [mg/kg] | ED50 [4] | other results
1 | CC(C)=CCN1CCCC2CC1c1ccccc12.O=C(O)C(=O)O (stereo unspecified) | 130 | – | –
2 | Br.CCCN1CCCC2CC1c1ccc(O)cc12 (stereo unspecified) | – | – | ED50 [2]: 32 mg/kg and 103 µmol/kg
3 | O=C(O)C(=O)O.c1ccc(CCN2CCCC3CC2c2ccccc23)cc1 (stereo unspecified) | 225 | – | –
4 | CCCN1CCCC2CC1c1ccccc12.O=C(O)C(=O)O (stereo unspecified) | 110 | – | –
5 | Br.Oc1ccc2c(c1)C1CCCN(CCc3ccccc3)C2C1 (stereo unspecified) | – | – | ED50 [2]: 14 mg/kg and 37 µmol/kg
6 | CN1CCCC2CC1c1ccc(O)cc12 (stereo unspecified) | – | – | ED50 [3]: inactive
7 | COc1ccc2c(c1)C1CCCN(C)C2C1.O=C(O)C(=O)O (stereo unspecified) | 157 | – | ED50 [2]: 16 mg/kg and 52 µmol/kg
8 | O=C(O)C(=O)O.c1ccc2c(c1)C1CCCNC2C1 (stereo unspecified) | 225 | – | –
9 | C=CCN1CCCC2CC1c1ccccc12.Cl (stereo unspecified) | 110 | 28 mg/kg and 112 µmol/kg | –
10 | Cl.c1ccc2c(c1)C1CCCNC2C1 (stereo unspecified) | 225 | 12 mg/kg and 57 µmol/kg | –
11 | CC(C)=CCN1CCCC2CC1c1ccccc12.Cl (stereo unspecified) | 65 | 48 mg/kg and 173 µmol/kg | –
12 | Cl.c1ccc(CCN2CCCC3CC2c2ccccc23)cc1 (stereo unspecified) | 225 | 86 mg/kg and 246 µmol/kg | –
13 | COc1ccc2c3c1O[C@H]1[C@@H](O)C=C[C@H]4[C@@H](C2)N(C)CC[C@@]341.COc1ccc2c3c1O[C@H]1[C@@H](O)C=C[C@H]4[C@@H](C2)N(C)CC[C@@]341.O.O=P(O)(O)O.O=P(O)(O)O [CODEINE PHOSPHATE] | – | 6.8 mg/kg and 17 µmol/kg | –
14 | C=CCN1CCCC2CC1c1ccccc12.O=C(O)C(=O)O (stereo unspecified) | 150 | – | –
15 | COc1ccc2c(c1)C1CCCN(CC=C(C)C)C2C1.O=C(O)C(=O)O (stereo unspecified) | 300 | – | ED50 [3]: inactive
16 | COc1ccc2c(c1)C1CCCNC2C1.O=C(O)C(=O)O (stereo unspecified) | – | – | ED50 [2]: 64 mg/kg and 218 µmol/kg
17 | CCCN1CCCC2CC1c1ccccc12.Cl (stereo unspecified) | 75 | 28 mg/kg and 112 µmol/kg | –
18 | Br.CN1CCCC2CC1c1ccccc12 (stereo unspecified) | – | 45 mg/kg and 168 µmol/kg | –
19 | COc1ccc2c(c1)C1CCCN(CCc3ccccc3)C2C1 (stereo unspecified) | – | – | ED50 [3]: inactive
